Drawing on ChEMBL document CHEMBL3244048, “Synthesis and biological activity of potential antimetabolites of L-fucose” (1979), this text covers inhibition and inhibition of growth for 16 compounds.

Experiment [1] has as its system P388. The experiment is described as follows: Displacement of L-[3H]-fucose from glycoprotein in mouse P388 cells at 10^-4 to 10^-3 M incubated for 2 hrs prior to radioligand addition measured after 30 mins by scintillation spectrometric analysis. The experiment is classed as cell-based. Summed up: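 P388 cells grown to midlog phase (4 × 10^5 cells/mL) in Fischer's medium plus 10% horse serum, then resuspended in fresh medium at 5 × 10^6 cells/mL. Preincubated 2 h at 37 °C with shaking with compound at 10^-4 or 10^-3 M. L-[3H]fucose and [14C]glucosamine (nonspecific control) then added for 30 min. Stopped with cold 10% TCA; pellets washed, lipid-extracted, hydrolyzed in 0.5 N NaOH at 85 °C; scintillation counting.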

Experiment [2] concerns P388. The experiment is described as follows: Cytotoxicity against mouse P388 cells assessed as growth inhibition at 1x10'-4 M after 72 hrs by Coulter counting analysis relative to control. The format is functional. The settings on record: P388, 72 h, read-out: GI. Summed up:
(§1)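 P388 leukemia cells seeded at 1.1 × 10^4 cells/mL in Fischer's medium with 10% horse serum. Compound dissolved in 0.9% NaCl, with or without 3% Me2SO, at ten times final concentration, filter-sterilized, and added at one-tenth volume. Incubation at 37 °C under 5% CO2; cell numbers counted in triplicate by electronic particle counter after 72 h.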

In experiment [3] the test system is P388. The experiment can be described thus: Cytotoxicity against mouse P388 cells assessed as growth inhibition at 1x10'-3 M after 72 hrs by Coulter counting analysis relative to control. The experiment is classed as functional. As to conditions: P388, 72 h, read-out: GI. Summed up: as §1
Experiment [4] deals with P388. The experiment is described as follows: Cytotoxicity against mouse P388 cells assessed as growth inhibition at 1x10'-5 M after 72 hrs by Coulter counting analysis relative to control. The format is functional. The settings on record: P388, 72 h, read-out: GI. Summed up:
as §1

Experiment [5] relates to P388. The experiment can be described thus: Cytotoxicity against mouse P388 cells assessed as growth inhibition at 5x10'-4 M after 72 hrs by Coulter counting analysis relative to control. The experiment is classed as functional. As to conditions: P388, 72 h, read-out: GI. The gist of the method:
as §1

Experiment [6] relates to P388. The experiment can be described thus: Cytotoxicity against mouse P388 cells assessed as growth inhibition at 2.5x10'-4 M after 72 hrs by Coulter counting analysis relative to control. The format is functional. As to conditions: P388, 72 h, read-out: GI. Summed up: as §1

Calls of active or inactive are those of the source. The rule behind the calls is not given here.

For the compound `COC[C@@H]1OC(O)[C@@H](O)[C@H](O)[C@@H]1O` (stereo not given in full), the inhibition result in the experiment with P388 [1] is “inactive”. In the experiment with P388 [2], the inhibition of growth at 100 µM amounted to 16%. In the experiment with P388 [3], the inhibition of growth at 1000 µM is 73%. Also, the inhibition of growth at 10 µM with P388 [4] was found to be 12%.
Take `CC(=O)NC[C@@H]1OC(O)[C@@H](O)[C@H](O)[C@@H]1O` (stereo not given in full): in the experiment on P388 [1], the inhibition entry was “inactive”. For the same compound, in the experiment with P388 [2], the inhibition of growth at 100 µM worked out at 9%. Also, the inhibition of growth at 1000 µM in the experiment with P388 [3] was determined as 16%. Moreover, the inhibition of growth at 10 µM in the experiment with P388 [4] was determined as 15%.
In the case of `OC1O[C@@H](COCc2ccccc2)[C@@H](O)[C@@H](O)[C@@H]1O` (stereo not given in full), the inhibition result in the experiment on P388 [1] was “inactive”. The inhibition of growth at 500 µM in the experiment on P388 [5] came out at 21%. The inhibition of growth at 100 µM in the experiment with P388 [2] worked out at 17%. The inhibition of growth at 1000 µM in the experiment with P388 [3] came out at 26%.
For `Cc1ccc(S(=O)(=O)OC[C@@H]2OC(O)[C@@H](O)[C@H](O)[C@@H]2O)cc1` (stereo not given in full), in the experiment with P388 [1], the inhibition result was “inactive”. The inhibition of growth at 500 µM with P388 [5] is 94%. In addition, in the experiment on P388 [2], the inhibition of growth at 100 µM is 25%. Also, the inhibition of growth at 1000 µM with P388 [3] was determined as 96%. In addition, the inhibition of growth at 10 µM with P388 [4] was 14%.
As to `[N-]=[N+]=NC[C@@H]1OC(O)[C@@H](O)[C@H](O)[C@@H]1O` (stereo not given in full), the inhibition entry in the experiment with P388 [1] is “inactive”. Moreover, the inhibition of growth at 100 µM in the experiment with P388 [2] was 12%. Besides, the inhibition of growth at 1000 µM with P388 [3] was found to be 20%. In the experiment with P388 [4], the inhibition of growth at 10 µM amounted to 7%.
On the same counts, the results for `OC1O[C@@H](CCl)[C@@H](O)[C@@H](O)[C@@H]1O` (stereo not given in full) are “inactive”, 10%, 15% and 10%.
On to `OC1O[C@@H](C(F)F)[C@@H](O)[C@@H](O)[C@@H]1O` (stereo not given in full), for which, in the experiment with P388 [1], the inhibition result was “inactive”. The inhibition of growth at 500 µM in the experiment with P388 [5] came to 0%. Further, the inhibition of growth at 100 µM with P388 [2] was 0%. In the experiment on P388 [3], the inhibition of growth at 1000 µM was 0%.
`OC1O[C@@H](CBr)[C@@H](O)[C@@H](O)[C@@H]1O` (stereo not given in full): in the experiment on P388 [1], the inhibition entry was “inactive”. In addition, the inhibition of growth at 500 µM in the experiment with P388 [5] is 87%. Further, in the experiment with P388 [2], the inhibition of growth at 100 µM was found to be 33%. Moreover, in the experiment on P388 [3], the inhibition of growth at 1000 µM came to 97%.
With `CC(=O)O[C@@H]1O[C@@H](C(F)F)[C@@H](OC(C)=O)[C@@H](OC(C)=O)[C@@H]1OC(C)=O`, the inhibition of growth at 250 µM in the experiment on P388 [6] is 89%.
With `OC1O[C@@H](CI)[C@@H](O)[C@@H](O)[C@@H]1O` (stereo not given in full), the inhibition result in the experiment on P388 [1] is “inactive”. In the experiment with P388 [5], the inhibition of growth at 500 µM amounted to 71%. Besides, the inhibition of growth at 100 µM with P388 [2] was 44%. Further, in the experiment with P388 [3], the inhibition of growth at 1000 µM was found to be 91%.
Consider `CC[C@@H]1OC(O)[C@@H](O)[C@H](O)[C@@H]1O` (stereo not given in full), for which the inhibition result with P388 [1] is “inactive”. The inhibition of growth at 1000 µM with P388 [3] amounted to 2%.
With `OC1O[C@@H](CF)[C@@H](O)[C@@H](O)[C@@H]1O` (stereo not given in full), the inhibition entry with P388 [1] was “inactive”. In the experiment with P388 [2], the inhibition of growth at 100 µM is 10%. Moreover, in the experiment on P388 [3], the inhibition of growth at 1000 µM was 8%. The inhibition of growth at 10 µM in the experiment with P388 [4] was 3%.
On the same counts, the results for `O=C(NC[C@@H]1OC(O)[C@@H](O)[C@H](O)[C@@H]1O)C(F)(F)F` (stereo not given in full) are “inactive”, 14%, 36% and 7%.
On to `O=S(=O)(OC[C@@H]1OC(O)[C@@H](O)[C@H](O)[C@@H]1O)c1ccccc1` (stereo not given in full), for which the inhibition entry in the experiment with P388 [1] was “inactive”. The inhibition of growth at 500 µM in the experiment with P388 [5] worked out at 95%. Also, the inhibition of growth at 100 µM in the experiment with P388 [2] worked out at 52%. In the experiment on P388 [3], the inhibition of growth at 1000 µM came to 97%.
On the same counts, the results for `CCOC[C@@H]1OC(O)[C@@H](O)[C@H](O)[C@@H]1O` (stereo not given in full) are “inactive”, 31%, 25% and 23%.
On the same counts, the results for `CS(=O)(=O)OC[C@@H]1OC(O)[C@@H](O)[C@H](O)[C@@H]1O` (stereo not given in full) are “inactive”, 86%, 56% and 96%.
